This passage reports Cmax, AUBC and MIC results from ChEMBL document CHEMBL1154423, “Activity of colistin against heteroresistant Acinetobacter baumannii and emergence of resistance in an in vitro pharmacokinetic/pharmacodynamic model” (Antimicrob Agents Chemother, 2007).

The nature of data set [1]: Cmax in in vitro PK/PD model at loading dose of 0.30 mg and maintenance dose of 0.23 mg dosed at 8 hrs intervals. The data set is classed as ADME, organism-based. More on the design: dose 0.3 mg.
A short description of data set [2]: Cmax in in vitro PK/PD model at loading dose of 0.45 mg and maintenance dose of 0.39 mg dosed at 12 hrs intervals. It is filed as ADME, organism-based. Also on record: dose 0.45 mg.
Data set [3] in a line: Cmax in in vitro PK/PD model at loading dose of 0.90 mg and maintenance dose of 0.89 mg dosed at 24 hrs intervals. More on the design: dose 0.9 mg. The data set is classed as ADME, organism-based.
Data set [4] concerns Acinetobacter baumannii. In words: Antibacterial activity against Acinetobacter baumannii ATCC 19606 assessed as AUBC (0 to 72 hrs) normalized to log10CFU/ml in in vitro PK/PD model at loading dose of 0.30 mg and maintenance dose of 0.23 mg dosed at 8 hrs intervals. It is filed as functional, organism-based. Put shortly:
(§1)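 One-compartment in vitro PK/PD model at 37°C. Cation-adjusted Mueller-Hinton broth was pumped from a reservoir into the central compartment, with an early-log-phase inoculum of about 10^6 CFU/ml. Colistin sulfate simulated human colistin PK. Intermittent regimens were dosed into the central compartment; for the continuous regimen, colistin was spiked into the reservoir broth. Viable counts were by spiral plating over 0–72 h, AUBC0-72 normalized to log10 CFU/ml at t=0, n=3.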

Data set [5] deals with Acinetobacter baumannii. In words: Antimicrobial activity against gentamicin and ciprofloxacin resistant Acinetobacter baumannii ATCC 19606. It is filed as functional, organism-based.
Data set [6] concerns Acinetobacter baumannii. In words: Antibacterial activity against Acinetobacter baumannii ATCC 19606 assessed as AUBC (0 to 72 hrs) normalized to log10CFU/ml in in vitro PK/PD model at loading dose of 0.45 mg and maintenance dose of 0.39 mg dosed at 12 hrs intervals. It is filed as functional, organism-based. Put shortly:
as §1

Data set [7] relates to Acinetobacter baumannii. In words: Antibacterial activity against Acinetobacter baumannii ATCC 19606 assessed as AUBC (0 to 72 hrs) normalized to log10CFU/ml in in vitro PK/PD model at loading dose of 0.90 mg and maintenance dose of 0.89 mg dosed at 24 hrs intervals. The data set is classed as functional, organism-based. Put shortly:
as §1

In data set [8] the test system is Acinetobacter baumannii. Description: Antibacterial activity against Acinetobacter baumannii isolate 6 assessed as AUBC (0 to 72 hrs) normalized to log10CFU/ml in in vitro PK/PD model at loading dose of 0.30 mg and maintenance dose of 0.23 mg dosed at 8 hrs intervals. The data set is classed as functional, organism-based. Put shortly:
as §1

For data set [9], the system named is Acinetobacter baumannii. Description: Antibacterial activity against Acinetobacter baumannii isolate 6 assessed as AUBC (0 to 72 hrs) normalized to log10CFU/ml in in vitro PK/PD model at loading dose of 0.45 mg and maintenance dose of 0.39 mg dosed at 12 hrs intervals. The data set is classed as functional, organism-based. Put shortly:
as §1

The subject of data set [10] is Acinetobacter baumannii. In words: Antimicrobial activity against Ceftazidime resistant Acinetobacter baumannii isolate 6. It is filed as functional, organism-based.
In data set [11] the test system is Acinetobacter baumannii. In words: Antibacterial activity against Acinetobacter baumannii ATCC 19606 assessed as AUBC (0 to 72 hrs) normalized to log10CFU/ml in in vitro PK/PD model at continuous maintenance dose of 4.5 ug/ml. The data set is classed as functional, organism-based. Put shortly:
as §1

Data set [12] has as its system Acinetobacter baumannii. In words: Antibacterial activity against Acinetobacter baumannii isolate 6 assessed as AUBC (0 to 72 hrs) normalized to log10CFU/ml in in vitro PK/PD model at loading dose of 0.90 mg and maintenance dose of 0.89 mg dosed at 24 hrs intervals. It is filed as functional, organism-based. Put shortly: as §1
In data set [13] the test system is Acinetobacter baumannii. Description: Antibacterial activity against Acinetobacter baumannii isolate 6 assessed as AUBC (0 to 72 hrs) normalized to log10CFU/ml in in vitro PK/PD model at continuous maintenance dose of 4.5 ug/ml. The data set is classed as functional, organism-based. Put shortly:
as §1

As for COLISTIN [listing 1 of 2 here], the values for the Cmax in data set [1], in data set [2] and in data set [3] were 3000 ng/mL, 4500 ng/mL and 9000 ng/mL, respectively.
For COLISTIN [listing 2 of 2 here], the AUBC in the data set with Acinetobacter baumannii [4] was determined as 68.5 log10CFU/ml; in the data set on Acinetobacter baumannii [6], 68.5 log10CFU/ml; in the data set with Acinetobacter baumannii [7], 67 log10CFU/ml; with Acinetobacter baumannii [8] it was 68 log10CFU/ml; with Acinetobacter baumannii [9] it was 64.9 log10CFU/ml; in the data set with Acinetobacter baumannii [11], 72.7 log10CFU/ml. Further, the AUBC came to 58.5 log10CFU/ml in the data set with Acinetobacter baumannii [12] and 65.6 log10CFU/ml in the data set with Acinetobacter baumannii [13]. For the same sequence, the MIC against Acinetobacter baumannii [5] and against Acinetobacter baumannii [10] was 1 µg/mL throughout.

In general, Cmax refers to the peak of the concentration-time curve. As a reminder, the MIC is the lowest concentration found to suppress growth. High values mean weaker potency, low ones greater potency.
